# Experiments:
# [1] = Tested for substrate activity of compound for Carboxypeptidase G1; design: species or system Mus musculus
# Summary of the method: (§1)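 Cleavage by carboxypeptidase G₁ was followed as the A320 change on release of the pteroate. Conditions were 37 °C in 0.05 M potassium phosphate, pH 6.7, with 100 μM ZnSO₄. Enzyme was diluted in 1% BSA to give ΔA320 of 0.02–0.2/min. Km and Vmax came from Lineweaver-Burk plots. Ki came from competitive runs varying analogue against fixed MTX, or vice versa.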
# [2] = Tested for substrate activity of compound for Carboxypeptidase G1 (exp 2); summary of the method: as §1
# [3] = molecular target: T1, Dihydrofolate reductase (Mus musculus) (UniProt P00375); assay: Binding affinity to Dihydrofolate reductase of L1210 cell line using [H]MTX as radioligand; format: cell-based
# T1 sequence (whole entry): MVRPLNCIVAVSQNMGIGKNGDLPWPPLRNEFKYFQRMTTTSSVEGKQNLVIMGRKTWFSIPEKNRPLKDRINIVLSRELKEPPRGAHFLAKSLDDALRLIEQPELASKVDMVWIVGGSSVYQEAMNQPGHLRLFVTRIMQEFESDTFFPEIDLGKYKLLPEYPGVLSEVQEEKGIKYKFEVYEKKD
# Summary of the method: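 Competitive [³H]MTX binding to dihydrofolate reductase from L1210 leukemia. Ascites cells from tumor-bearing mice were washed and lysed before use. The assay ran at 37 °C in 0.1 M potassium phosphate, pH 6.8. ID₅₀ was read as inhibition of radioligand binding, with MTX included in each experiment.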
# [4] = molecular target: T1, Dihydrofolate reductase (Mus musculus); assay: Binding affinity to Dihydrofolate reductase of L1210/R71 using spectrophotometric assay
# Summary of the method: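 The enzyme was isolated from MTX-resistant L1210/R71 cultured cells and purified on MTX-agarose. The assay measured ΔA340 at 22 °C in 0.1 M Tris, pH 7.0, with 62 nM enzyme. Enzyme was preincubated 2 min with inhibitor and NADPH, and dihydrofolate was then added to start the reaction. ID₅₀ determined.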
# [5] = system: L1210; assay: cytotoxicity against L1210 cells; format: functional; conditions: Mus musculus, read-out: ID50 (the source's name)
# [6] = species: Mus musculus; assay: Percentage increase in life span after 16-18 days; format: functional
# Summary of the method: (§2)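 Male B6D2F1J mice (20–25 g), randomized after i.p. inoculation with 10^5 L1210 ascitic leukemia cells on day 0. Drug in water, pH 7.5–8.0, given i.p. on a q2d×5, qd×9 (from day 1) or b.i.d.×10 schedule; 5 mice per group. %ILS = [(T/C) − 1]100 from median survival days of treated versus control mice. Range is survival days.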
# [7] = species: Mus musculus; assay: Percentage increase in life span after 17-19 days; format: functional; summary of the method: as §2
# [8] = species: Mus musculus; assay: Percentage increase in life span after 8-17 days; format: functional; summary of the method: as §2
# [9] = species: Mus musculus; assay: Percentage increase in life span after 9-11 days; format: functional; summary of the method: as §2
# [10] = species: Mus musculus; assay: Percentage increase in life span after 9-24 days; format: functional; summary of the method: as §2
# [11] = species: Mus musculus; assay: Percentage increase in life span after 10-24 days; format: functional; summary of the method: as §2
# [12] = species: Mus musculus; assay: Percentage increase in life span after 12-16 days; format: functional; summary of the method: as §2
# [13] = species: Mus musculus; assay: Percentage increase in life span after 12-19 days; format: functional; summary of the method: as §2
# [14] = species: Mus musculus; assay: (§3) Percentage increase in life span after 12-20 days; format: functional; summary of the method: as §2
# [15] = species: Mus musculus; assay: as §3; format: functional; summary of the method: as §2; remark: listed apart in the source
# [16] = species: Mus musculus; assay: Percentage increase in life span after 12-22 days; format: functional; summary of the method: as §2
# [17] = system: Mus musculus; assay: Weight change on day 7 in L1210 Lymphoid Leukemia in mice at a dose of 12 mg/kg/day (b.i.d. x10); format: functional
# Summary of the method: (§4)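 Male B6D2F₁J mice (20–25 g) bearing ip L1210 ascites (10⁵ cells, day 0) were used, 5 per group. Drug was given ip in water at pH 7.5–8.0 from day 1 on q2d×5, qd×9 or b.i.d.×10 schedules. Animals were weighed after 7 days and percent weight change recorded.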
# [18] = system: Mus musculus; assay: Weight change on day 7 in L1210 Lymphoid Leukemia in mice at a dose of 15 mg/kg/day (b.i.d. x10); format: functional; summary of the method: as §4
# [19] = system: Mus musculus; assay: Weight change on day 7 in L1210 Lymphoid Leukemia in mice at a dose of 20 mg/kg/day (qdx9); format: functional; summary of the method: as §4
# [20] = system: Mus musculus; assay: Weight change on day 7 in L1210 Lymphoid Leukemia in mice at a dose of 2 mg/kg/day (qdx9); format: functional; summary of the method: as §4
# [21] = system: Mus musculus; assay: Toxicity in mice after 12-16 days at a dose of 20 mg/kg/day; value is 14/9; format: functional
# [22] = system: Mus musculus; assay: Toxicity in mice after 12-19 days at a dose of 8 mg/kg/day; value is 12/8.5; format: functional
# [23] = system: Mus musculus; assay: Toxicity in mice after 12-20 days at a dose of 20 mg/kg/day; value is 13/9; format: functional
# [24] = system: Mus musculus; assay: Toxicity in mice after 12-20 days at a dose of 40 mg/kg/day; value is 14/9; format: functional
# [25] = system: Mus musculus; assay: Toxicity in mice after 12-22 days at a dose of 60 mg/kg/day; value is 21/9; format: functional
# [26] = system: Mus musculus; assay: Toxicity in mice after 16-18 days at a dose of 9 mg/kg/day; value is 17/9; format: functional
# [27] = system: Mus musculus; assay: Toxicity in mice after 17-19 days at a dose of 40 mg/kg/day; value is 18/9; format: functional
# [28] = system: Mus musculus; assay: Toxicity in mice after 8-17 days at a dose of 4 mg/kg/day; value is 11/8.5; format: functional
# [29] = system: Mus musculus; assay: Toxicity in mice after 9-11 days at a dose of 2 mg/kg/day; value is 10/8.5; format: functional
# [30] = system: Mus musculus; assay: Toxicity in mice after 9-24 days at a dose of 12 mg/kg/day; value is 18/9; format: functional
# [31] = system: Mus musculus; assay: Weight change on day 7 in L1210 Lymphoid Leukemia in mice at a dose of 40 mg/kg/day (qdx9); format: functional
# Summary of the method: (§5)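 Male B6D2F1J mice (20–25 g) were inoculated i.p. with 10⁵ L1210 ascites cells on day 0 and randomized into groups of 5. Drug in water at pH 7.5–8.0 was given i.p. daily for 9 days (qd×9) from day 1. Animals were weighed after 7 days, and the % body-weight change was recorded under a standard NCI protocol.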
# [32] = system: Mus musculus; assay: Weight change on day 7 in L1210 Lymphoid Leukemia in mice at a dose of 4 mg/kg/day (qdx9); format: functional; summary of the method: as §5
# [33] = system: Mus musculus; assay: Weight change on day 7 in L1210 Lymphoid Leukemia in mice at a dose of 60 mg/kg/day (qdx9); format: functional; summary of the method: as §5
# [34] = system: Mus musculus; assay: Toxicity in mice after 10-24 days at a dose of 15 mg/kg/day; value is 21/9; format: functional
# [35] = system: Mus musculus; assay: Weight change on day 7 in L1210 Lymphoid Leukemia in mice at a dose of 8 mg/kg/day (qdx9); format: functional; summary of the method: as §5
# [36] = system: Mus musculus; assay: Weight change on day 7 in L1210 Lymphoid Leukemia in mice at a dose of 9 mg/kg/day (b.i.d. x10); format: functional
# Summary of the method: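 L1210 ascitic leukemia was implanted i.p. (10⁵ cells, day 0) in male B6D2F1J mice of 20–25 g, 5 per group. Dosing was b.i.d.×10, except that on days 5 and 6 a single double-dose injection was given. The % weight change was recorded at day 7.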
# [37] = molecular target: Dihydrofolate reductase (Lactobacillus casei) (UniProt P00381); conditions: Lacticaseibacillus casei
# Chain of Dihydrofolate reductase (Lactobacillus casei) (P00381 whole entry): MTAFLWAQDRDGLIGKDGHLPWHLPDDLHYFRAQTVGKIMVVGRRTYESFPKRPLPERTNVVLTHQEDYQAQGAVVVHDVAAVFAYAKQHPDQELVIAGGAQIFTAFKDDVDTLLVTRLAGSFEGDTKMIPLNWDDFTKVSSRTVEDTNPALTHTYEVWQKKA
# [38] = molecular target: Dihydrofolate reductase (Lactobacillus casei) (UniProt P00381); conditions: Lacticaseibacillus casei; remark: listed apart in the source
# [39] = molecular target: T1, Dihydrofolate reductase (Mus musculus)
# [40] = system: Carboxypeptidase G1 (Pseudomonas); assay: Tested for substrate activity of compound for Carboxypeptidase G1
smiles,measurement,setting,value
CN(Cc1cnc2nc(N)nc(N)c2n1)c1ccc(C(=O)NC(CCCC(=O)O)C(=O)O)cc1 (stereo unspecified),Ki,[1],2770 nM
same,Ki,[2],3220 nM
same,ID50,[3],1.4 nM
same,ID50,[4],39 nM
same,IC50,[5],30 nM
same,ILS,[6],89%
same,ILS,[7],100%
same,ILS,[8],29%
same,ILS,[9],18%
same,ILS,[10],100%
same,ILS,[11],133%
same,ILS,[12],56%
same,ILS,[13],41%
same,ILS,[14],55%
same,ILS,[15],44%
same,ILS,[16],133%
same,Weight change,[17],-3%
same,Weight change,[18],-7%
same,Weight change,[19],7%
same,Weight change,[20],10%
same,T/C,[21],14
same,T/C,[22],12
same,T/C,[23],13
same,T/C,[24],14
same,T/C,[25],21
same,T/C,[26],17
same,T/C,[27],18
same,T/C,[28],11
same,T/C,[29],10
same,T/C,[30],18
same,Weight change,[31],2%
same,Weight change,[32],7%
same,Weight change,[33],-6%
same,T/C,[34],21
same,Weight change,[35],2%
same,Weight change,[36],-3%
same,ID50,[37],12 nM
same,ID50,[38],6.9 nM
same,ID50,[39],6.7 nM
same,Km,[40],196 µM
same,Vmax,[40],0.124 min⁻¹

# From ChEMBL document CHEMBL1122411 (J Med Chem, 1983)
